Measurements: ChEMBL document CHEMBL5303300, “EUbOPEN Chemogenomics Library - Multiplex” (2023)
“And” between values parts separate entries of the source, which are not always exact repeats. Equal entries are not always repeated.

Legend:
Assay type in all cases: toxicity, cell-based
[1] = system: Fibroblast; test: Multiplex assay against human fibroblast; conditions: number of replicates 2
Procedure, shortened: (§1)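 Phenotypes for tubulin, mitochondrial mass and membrane permeability are expressed as per cents of healthy-nucleus cells. Cells were stained live at seeding with Hoechst33342, BioTracker Green Microtubule Cytoskeleton Dye, MitoTracker Red and Annexin V Alexa Fluor 680, then imaged after compound addition on a CQ1 microscope at 37°C and 5% CO2. Machine-learning gating in CellPathfinder separated Hoechst high-intensity objects from normal cells, divided normal cells by nuclear state (healthy, pyknosed, fragmented) and divided pyknosed cells into mitotic or apoptotic.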

[2] = system: HEK-293T; test: Multiplex assay against HEK293T; conditions: human, number of replicates 2; procedure, shortened: as §1
[3] = system: U2OS; test: Multiplex assay against U2OS; conditions: human, number of replicates 2; procedure, shortened: as §1
[4] = 12 h, 1 µM, compound concentration 1 uM
[5] = 12 h, 10 µM, compound concentration 10 uM
[6] = 24 h, 1 µM, compound concentration 1 uM
[7] = 24 h, 10 µM, compound concentration 10 uM
[8] = 48 h, 1 µM, compound concentration 1 uM
[9] = 48 h, 10 µM, compound concentration 10 uM

Q: `CS(=O)(=O)c1ccc(C(=O)Nc2ccc(F)c(COc3ccc(Br)cc3CNCCO)c2)c(Cl)c1.O=CO` was tested. Which “Population Apoptotic (%)” value [1, 4] did it give?
A: Its value is 41% and 39%.

Q: What about the “Population Healthy Nuclei (%)” value [1, 4] of the same molecule?
A: Its value is 69% and 66%.

Q: What about the “Population Mitotic Cells (%)” value [1, 4] of the same molecule?
A: The value was 58% and 60%.

Q: And the “Total Cell Count” value [1, 4]?
A: Its value is 178 and 232.

Q: What about the “Population Apoptotic (%)” value [1, 5] of the same molecule?
A: The value was 50% and 51%.

Q: And the “Population Healthy Nuclei (%)” value [1, 5]?
A: The value was 49%.

Q: And the “Population Mitotic Cells (%)” value [1, 5]?
A: Its value is 50% and 48%.

Q: And the “Population Pyknosed Nuclei (%)” value [1, 5]?
A: The value was 35% and 30%.

Q: And the “Total Cell Count” value [1, 5]?
A: The value was 220 and 252.

Q: What about the “Population Apoptotic (%)” value [1, 6] of the same molecule?
A: The value was 63% and 46%.

Q: What about the “Population Healthy Nuclei (%)” value [1, 6] of the same molecule?
A: The value was 68% and 56%.

Q: And the “Population Mitotic Cells (%)” value [1, 6]?
A: The value was 36% and 53%.

Q: And the “Total Cell Count” value [1, 6]?
A: The value was 202 and 243.

Q: What about the “Population Apoptotic (%)” value [1, 7] of the same molecule?
A: The value was 68% and 73%.

Q: What about the “Population Healthy Nuclei (%)” value [1, 7] of the same molecule?
A: Its value is 54% and 56%.

Q: And the “Population Mitotic Cells (%)” value [1, 7]?
A: The value was 31% and 26%.

Q: What about the “Population Pyknosed Nuclei (%)” value [1, 7] of the same molecule?
A: The value was 27% and 22%.

Q: What about the “Total Cell Count” value [1, 7] of the same molecule?
A: Its value is 219 and 283.

Q: What about the “Population Apoptotic (%)” value [1, 8] of the same molecule?
A: Its value is 54% and 68%.

Q: And the “Population Healthy Nuclei (%)” value [1, 8]?
A: The value was 71% and 72%.

Q: And the “Population Mitotic Cells (%)” value [1, 8]?
A: Its value is 45% and 31%.

Q: What about the “Total Cell Count” value [1, 8] of the same molecule?
A: Its value is 202 and 207.

Q: What about the “Population Apoptotic (%)” value [1, 9] of the same molecule?
A: Its value is 88% and 77%.

Q: What about the “Population Healthy Nuclei (%)” value [1, 9] of the same molecule?
A: The value was 63% and 61%.

Q: What about the “Population Mitotic Cells (%)” value [1, 9] of the same molecule?
A: Its value is 11% and 22%.

Q: And the “Population Pyknosed Nuclei (%)” value [1, 9]?
A: The value was 22%.

Q: What about the “Total Cell Count” value [1, 9] of the same molecule?
A: Its value is 200 and 244.

Q: And the “Population Apoptotic (%)” value [2, 4]?
A: The value was 55% and 59%.

Q: What about the “Population Healthy Nuclei (%)” value [2, 4] of the same molecule?
A: The value was 78% and 76%.

Q: And the “Population Mitotic Cells (%)” value [2, 4]?
A: Its value is 44% and 40%.

Q: What about the “Total Cell Count” value [2, 4] of the same molecule?
A: Its value is 571 and 534.

Q: What about the “Population Apoptotic (%)” value [2, 5] of the same molecule?
A: The value was 71% and 70%.

Q: What about the “Population Healthy Nuclei (%)” value [2, 5] of the same molecule?
A: The value was 84% and 78%.

Q: What about the “Population Mitotic Cells (%)” value [2, 5] of the same molecule?
A: The value was 28% and 30%.

Q: What about the “Total Cell Count” value [2, 5] of the same molecule?
A: The value was 446 and 461.

Q: What about the “Population Apoptotic (%)” value [2, 6] of the same molecule?
A: Its value is 57% and 61%.

Q: And the “Population Healthy Nuclei (%)” value [2, 6]?
A: Its value is 79% and 77%.

Q: What about the “Population Mitotic Cells (%)” value [2, 6] of the same molecule?
A: The value was 42% and 38%.

Q: What about the “Total Cell Count” value [2, 6] of the same molecule?
A: Its value is 845 and 808.

Q: What about the “Population Apoptotic (%)” value [2, 7] of the same molecule?
A: The value was 72% and 81%.

Q: What about the “Population Healthy Nuclei (%)” value [2, 7] of the same molecule?
A: Its value is 75%.

Q: What about the “Population Mitotic Cells (%)” value [2, 7] of the same molecule?
A: The value was 28% and 18%.

Q: What about the “Total Cell Count” value [2, 7] of the same molecule?
A: The value was 456.

Q: What about the “Population Apoptotic (%)” value [2, 8] of the same molecule?
A: Its value is 30% and 39%.

Q: What about the “Population Healthy Nuclei (%)” value [2, 8] of the same molecule?
A: Its value is 79% and 83%.

Q: And the “Population Mitotic Cells (%)” value [2, 8]?
A: Its value is 69% and 60%.

Q: And the “Total Cell Count” value [2, 8]?
A: Its value is 2082 and 1679.

Q: And the “Population Apoptotic (%)” value [2, 9]?
A: The value was 82% and 80%.

Q: And the “Population Healthy Nuclei (%)” value [2, 9]?
A: Its value is 75%.

Q: What about the “Population Mitotic Cells (%)” value [2, 9] of the same molecule?
A: The value was 17% and 19%.

Q: What about the “Total Cell Count” value [2, 9] of the same molecule?
A: The value was 675 and 612.

Q: And the “Population Apoptotic (%)” value [3, 4]?
A: The value was 50% and 63%.

Q: And the “Population Healthy Nuclei (%)” value [3, 4]?
A: Its value is 75% and 84%.

Q: What about the “Population Hoechst High Intensity Objects (%)” value [3, 4] of the same molecule?
A: Its value is 0%.

Q: And the “Population Mitotic Cells (%)” value [3, 4]?
A: The value was 50% and 36%.

Q: And the “Population Apoptotic (%)” value [3, 5]?
A: Its value is 85% and 58%.

Q: What about the “Population Healthy Nuclei (%)” value [3, 5] of the same molecule?
A: The value was 80% and 77%.

Q: What about the “Population Hoechst High Intensity Objects (%)” value [3, 5] of the same molecule?
A: Its value is 2% and 0%.

Q: And the “Population Mitotic Cells (%)” value [3, 5]?
A: The value was 14% and 41%.

Q: And the “Population Apoptotic (%)” value [3, 6]?
A: The value was 62% and 73%.

Q: What about the “Population Healthy Nuclei (%)” value [3, 6] of the same molecule?
A: The value was 74% and 90%.

Q: And the “Population Hoechst High Intensity Objects (%)” value [3, 6]?
A: Its value is 0%.

Q: What about the “Population Mitotic Cells (%)” value [3, 6] of the same molecule?
A: Its value is 37% and 26%.

Q: And the “Population Apoptotic (%)” value [3, 7]?
A: The value was 90% and 71%.

Q: And the “Population Healthy Nuclei (%)” value [3, 7]?
A: The value was 68%.

Q: What about the “Population Hoechst High Intensity Objects (%)” value [3, 7] of the same molecule?
A: The value was 0%.

Q: And the “Population Apoptotic (%)” value [3, 8]?
A: Its value is 83%.

Q: What about the “Population Healthy Nuclei (%)” value [3, 8] of the same molecule?
A: The value was 81% and 87%.

Q: And the “Population Hoechst High Intensity Objects (%)” value [3, 8]?
A: Its value is 0%.

Q: And the “Population Mitotic Cells (%)” value [3, 8]?
A: The value was 16%.

Q: And the “Population Apoptotic (%)” value [3, 9]?
A: Its value is 66% and 89%.

Q: What about the “Population Healthy Nuclei (%)” value [3, 9] of the same molecule?
A: Its value is 45% and 67%.

Q: What about the “Population Hoechst High Intensity Objects (%)” value [3, 9] of the same molecule?
A: Its value is 0%.
